In ChEMBL document CHEMBL3621107, “Ring fusion strategy for synthesis and lead optimization of sulfur-substituted anthra[1,2-c][1,2,5]thiadiazole-6,11-dione derivatives as promising scaffold of antitumor agents” (Eur J Med Chem, 2015):

Assays:
NCI-H460 = assay: Cytotoxicity against human NCI-H460 cells assessed as cell growth at 10 uM after 48 hrs by SRB assay relative to control; type: functional; settings: NCI-H460, 48 h, read-out: Activity
Procedure, shortened: (§1)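 First-stage NCI DTP one-dose screen against the 60 human tumour cell line panel. Compounds were tested at a single 10 μM level, and results are given as growth percentage.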

Malme-3M = assay: Cytotoxicity against human MALME-3M cells assessed as cell growth at 10 uM after 48 hrs by SRB assay relative to control; type: functional; settings: read-out: Activity
Procedure, shortened: (§2)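 First-stage NCI-60 screen by the NCI Developmental Therapeutics Program. Each compound was tested once at a single concentration of 10 μM against the 60-cell-line panel. Growth percentage was reported for each cell line.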

SK-MEL-5 = assay: Cytotoxicity against human SK-MEL-5 cells assessed as cell growth at 10 uM after 48 hrs by SRB assay relative to control; type: functional; settings: SK-MEL-5, 48 h, read-out: Activity; procedure, shortened: as §1
[1] = Cytotoxicity against human EKVX cells assessed as cell growth at 10 uM after 48 hrs by SRB assay relative to control; type: functional; settings: read-out: Activity; procedure, shortened: as §2
LOX IMVI = assay: Cytotoxicity against human LOXIMVI cells assessed as cell growth at 10 uM after 48 hrs by SRB assay relative to control; type: functional; settings: read-out: Activity; procedure, shortened: as §2
[2] = Cytotoxicity against human Hs578T cells assessed as cell growth at 10 uM after 48 hrs by SRB assay relative to control; type: functional; settings: Hs-578T, read-out: Activity; procedure, shortened: as §2
HOP-92 = assay: Cytotoxicity against human HOP92 cells assessed as cell growth at 10 uM after 48 hrs by SRB assay relative to control; type: functional; settings: HOP-92, 48 h, read-out: Activity; procedure, shortened: as §2
UACC-62 = assay: Cytotoxicity against human UACC62 cells assessed as cell growth at 10 uM after 48 hrs by SRB assay relative to control; type: functional; settings: UACC-62, 48 h, read-out: Activity
Procedure, shortened: (§3)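 NCI-60 one-dose screen run by NCI DTP: each cell line exposed to a single 10 µM dose, and percentage growth recorded against untreated growth.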

HCT-15 = assay: Cytotoxicity against human HCT15 cells assessed as cell growth at 10 uM after 48 hrs by SRB assay relative to control; type: functional; settings: HCT-15, 48 h, read-out: Activity; procedure, shortened: as §2
PC-3 = assay: Cytotoxicity against human PC3 cells assessed as cell growth at 10 uM after 48 hrs by SRB assay relative to control; type: functional; settings: PC-3, 48 h, read-out: Activity; procedure, shortened: as §1
SK-OV-3 = assay: Cytotoxicity against human SKOV3 cells assessed as cell growth at 10 uM after 48 hrs by SRB assay relative to control; type: functional; settings: SK-OV-3, 48 h, read-out: Activity; procedure, shortened: as §1
T47D = assay: Cytotoxicity against human T47D cells assessed as cell growth at 10 uM after 48 hrs by SRB assay relative to control; type: functional; settings: read-out: Activity; procedure, shortened: as §3
IGROV-1 = assay: Cytotoxicity against human IGROV1 cells assessed as cell growth at 10 uM after 48 hrs by SRB assay relative to control; type: functional; settings: IGROV-1, 48 h, read-out: Activity; procedure, shortened: as §2
DU-145 [3] = assay: Cytotoxicity against human DU145 cells after 72 hrs by MTT assay; type: functional, cell-based; settings: DU-145, 72 h
Procedure, shortened: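 DU-145 cells grown in RPMI-1640 with 5% heat-inactivated fetal calf serum at 37 °C, 5% CO2. About 2×10^3 cells per well were seeded and incubated for 24 h. Compounds were dissolved in DMSO freshly and diluted into medium (vehicle 0.1% DMSO), then cells were exposed for 72 h. MTT was added for 3 h at 37 °C and absorbance read at 570 nm.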

NCI-H226 = assay: Cytotoxicity against human NCI-H226 cells assessed as cell growth at 10 uM after 48 hrs by SRB assay relative to control; type: functional; settings: NCI-H226, 48 h, read-out: Activity; procedure, shortened: as §1
KM12 = assay: Cytotoxicity against human KM12 cells assessed as cell growth at 10 uM after 48 hrs by SRB assay relative to control; type: functional; settings: KM12, 48 h, read-out: Activity; procedure, shortened: as §2
786-0 = assay: Cytotoxicity against human 786-0 cells assessed as cell growth at 10 uM after 48 hrs by SRB assay relative to control; type: functional; settings: 786-0, 48 h, read-out: Activity; procedure, shortened: as §2
TK-10 = assay: Cytotoxicity against human TK10 cells assessed as cell growth at 10 uM after 48 hrs by SRB assay relative to control; type: functional; settings: TK-10, 48 h, read-out: Activity; procedure, shortened: as §3
RXF 393 = assay: Cytotoxicity against human RXF393 cells assessed as cell growth at 10 uM after 48 hrs by SRB assay relative to control; type: functional; settings: RXF 393, 48 h, read-out: Activity; procedure, shortened: as §1
A498 = assay: Cytotoxicity against human A498 cells assessed as cell growth at 10 uM after 48 hrs by SRB assay relative to control; type: functional; settings: A498, 48 h, read-out: Activity; procedure, shortened: as §2
SK-MEL-2 = assay: Cytotoxicity against human SK-MEL-2 cells assessed as cell growth at 10 uM after 48 hrs by SRB assay relative to control; type: functional; settings: SK-MEL-2, 48 h, read-out: Activity; procedure, shortened: as §1
MDA-MB-231 = assay: Cytotoxicity against human MDA-MB-231 cells assessed as cell growth at 10 uM after 48 hrs by SRB assay relative to control; type: functional; settings: MDA-MB-231, 48 h, read-out: Activity; procedure, shortened: as §1
HT-29 = assay: Cytotoxicity against human HT-29 cells assessed as cell growth at 10 uM after 48 hrs by SRB assay relative to control; type: functional; settings: HT-29, 48 h, read-out: Activity; procedure, shortened: as §2
OVCAR-5 = assay: Cytotoxicity against human OVCAR5 cells assessed as cell growth at 10 uM after 48 hrs by SRB assay relative to control; type: functional; settings: OVCAR-5, 48 h, read-out: Activity; procedure, shortened: as §1
NCI-H23 = assay: Cytotoxicity against human NCI-H23 cells assessed as cell growth at 10 uM after 48 hrs by SRB assay relative to control; type: functional; settings: NCI-H23, 48 h, read-out: Activity; procedure, shortened: as §1
HCC 2998 = assay: Cytotoxicity against human HCC2998 cells assessed as cell growth at 10 uM after 48 hrs by SRB assay relative to control; type: functional; settings: HCC 2998, 48 h, read-out: Activity; procedure, shortened: as §2
U-251 = assay: Cytotoxicity against human U251 cells assessed as cell growth at 10 uM after 48 hrs by SRB assay relative to control; type: functional; settings: U-251, 48 h, read-out: Activity; procedure, shortened: as §3
M14 = assay: Cytotoxicity against human M14 cells assessed as cell growth at 10 uM after 48 hrs by SRB assay relative to control; type: functional; settings: M14, 48 h, read-out: Activity; procedure, shortened: as §2
SK-MEL-28 = assay: Cytotoxicity against human SK-MEL-28 cells assessed as cell growth at 10 uM after 48 hrs by SRB assay relative to control; type: functional; settings: SK-MEL-28, 48 h, read-out: Activity; procedure, shortened: as §1
DU-145 [4] = assay: Cytotoxicity against human DU145 cells assessed as cell growth at 10 uM after 48 hrs by SRB assay relative to control; type: functional; settings: DU-145, 48 h, read-out: Activity; procedure, shortened: as §2
ACHN = assay: Cytotoxicity against human ACHN cells assessed as cell growth at 10 uM after 48 hrs by SRB assay relative to control; type: functional; settings: read-out: Activity; procedure, shortened: as §2
BT-549 = assay: Cytotoxicity against human BT549 cells assessed as cell growth at 10 uM after 48 hrs by SRB assay relative to control; type: functional; settings: BT-549, 48 h, read-out: Activity; procedure, shortened: as §2

Cc1ccccc1Sc1cc2c(c3nsnc13)C(=O)c1ccccc1C2=O
growth at 10 µM (NCI-H460): 88.9% | growth at 10 µM (Malme-3M): 96.8% | growth at 10 µM (SK-MEL-5): 87.5% | growth at 10 µM [1]: 105% | growth at 10 µM (LOX IMVI): 30% | growth at 10 µM [2]: 83.7% | growth at 10 µM (HOP-92): 89.9% | growth at 10 µM (UACC-62): 90.7% | growth at 10 µM (HCT-15): 38.6% | growth at 10 µM (PC-3): 73.3% | growth at 10 µM (SK-OV-3): 93.8% | growth at 10 µM (T47D): 51.9% | growth at 10 µM (IGROV-1): 80.1% | IC50 (DU-145 [3]): > 15 µM | growth at 10 µM (NCI-H226): 95.7% | growth at 10 µM (KM12): 103% | growth at 10 µM (786-0): 100% | growth at 10 µM (TK-10): 123% | growth at 10 µM (RXF 393): 95.9% | growth at 10 µM (A498): 85.5% | growth at 10 µM (SK-MEL-2): 73.3% | growth at 10 µM (MDA-MB-231): 60.7% | growth at 10 µM (HT-29): 104% | growth at 10 µM (OVCAR-5): 126% | growth at 10 µM (NCI-H23): 53.2% | growth at 10 µM (HCC 2998): 124% | growth at 10 µM (U-251): 62.4% | growth at 10 µM (M14): 94.2% | growth at 10 µM (SK-MEL-28): 106% | growth at 10 µM (DU-145 [4]): 102% | growth at 10 µM (ACHN): 89.8% | growth at 10 µM (BT-549): 95.3%

O=C1c2ccccc2C(=O)c2c1cc(Cl)c1nsnc21
growth at 10 µM (NCI-H460): 100% | growth at 10 µM (Malme-3M): 97.1% | growth at 10 µM (SK-MEL-5): 72.5% | growth at 10 µM [1]: 82.2% | growth at 10 µM (LOX IMVI): 10.2% | growth at 10 µM [2]: 72.5% | growth at 10 µM (HOP-92): -52.2% | growth at 10 µM (UACC-62): 72.9% | growth at 10 µM (HCT-15): 96.8% | growth at 10 µM (PC-3): 23.5% | growth at 10 µM (SK-OV-3): 109% | growth at 10 µM (T47D): -54.6% | growth at 10 µM (IGROV-1): 52.5% | IC50 (DU-145 [3]): 6.68 µM | growth at 10 µM (NCI-H226): 100% | growth at 10 µM (KM12): 95.9% | growth at 10 µM (786-0): 102% | growth at 10 µM (TK-10): 134% | growth at 10 µM (RXF 393): 71.9% | growth at 10 µM (A498): 93.8% | growth at 10 µM (SK-MEL-2): 0.21% | growth at 10 µM (MDA-MB-231): -23.4% | growth at 10 µM (NCI-H23): 75% | growth at 10 µM (HCC 2998): 106% | growth at 10 µM (U-251): 29.2% | growth at 10 µM (M14): 103% | growth at 10 µM (SK-MEL-28): 132% | growth at 10 µM (DU-145 [4]): 97% | growth at 10 µM (BT-549): 102%

Cc1ccc(Sc2cc3c(c4nsnc24)C(=O)c2ccccc2C3=O)c(C)c1
growth at 10 µM (NCI-H460): 102% | growth at 10 µM (Malme-3M): 108% | growth at 10 µM (SK-MEL-5): 110% | growth at 10 µM [1]: 109% | growth at 10 µM (LOX IMVI): 90.4% | growth at 10 µM [2]: 99.1% | growth at 10 µM (HOP-92): 97.8% | growth at 10 µM (UACC-62): 94.5% | growth at 10 µM (HCT-15): 83% | growth at 10 µM (PC-3): 76.1% | growth at 10 µM (SK-OV-3): 110% | growth at 10 µM (T47D): 75.4% | growth at 10 µM (IGROV-1): 95% | IC50 (DU-145 [3]): 15.9 µM | growth at 10 µM (NCI-H226): 1.5% | growth at 10 µM (KM12): 96.4% | growth at 10 µM (786-0): 105% | growth at 10 µM (TK-10): 127% | growth at 10 µM (RXF 393): 106% | growth at 10 µM (A498): 84.4% | growth at 10 µM (SK-MEL-2): 98.5% | growth at 10 µM (MDA-MB-231): 92.3% | growth at 10 µM (HT-29): 101% | growth at 10 µM (OVCAR-5): 106% | growth at 10 µM (NCI-H23): 89.4% | growth at 10 µM (HCC 2998): 121% | growth at 10 µM (U-251): 105% | growth at 10 µM (M14): 101% | growth at 10 µM (SK-MEL-28): 119% | growth at 10 µM (DU-145 [4]): 110% | growth at 10 µM (ACHN): 94.2% | growth at 10 µM (BT-549): 94.5%
